Experimental data from different studies.
Lines come from different studies, so protocols differ.
Target: RAC-gamma serine/threonine-protein kinase (AKT3, Homo sapiens, UniProt Q9Y243)

Compound | assay | setting | remaining binding
Cc1cnn2ncc(-c3ccnc(N(C)C)n3)c2c1 | binding | 1 µM | 98%
O=C(NCC1CCOCC1)c1n[nH]cc1NC(=O)c1c(F)cccc1F | binding, competition with immobilised ligand | 1 µM | 90%
N[C@@H]1CCN(c2nccc(-c3cnn4ncccc34)n2)C1 | binding | 1 µM | 95%
Nc1ncc2c(n1)-c1c([nH]c3ccc(C#CC4CC4)cc13)CCCC2 | binding, competition with immobilised ligand | 1 µM | 69%
O=C(NS(=O)(=O)c1ccc(NCC2CCOCC2)c([N+](=O)[O-])c1)c1ccc(N2CCN(Cc3ccc(C(F)(F)F)cc3-c3ccc(Cl)cc3)CC2)cc1Oc1cnc2[nH]ccc2c1 | cell-free assay, competition with immobilised ligand | 1 µM | 89%
C[C@H]1CCN(c2nccc(-c3cnn4ncccc34)n2)C1 | binding | 1 µM | 99%
O=C(O)[C@@H]1[C@@H](Cn2nnc3ccccc3c2=O)CC[C@H]1C(=O)c1ccc(OCCC2CCOCC2)cc1 | cell-free assay, competition with immobilised ligand | 1 µM | 100%
O=C(NCCCN1CCOCC1)c1ccc(Nc2nccc(-c3cc4ccccc4s3)n2)cc1 | binding, competition with immobilised ligand | 1 µM | 100%
O=C1NC(c2ccccn2)Sc2ccccc21 (stereo not drawn) | cell-free assay, competition with immobilised ligand | 1 µM | 100%
c1cncc(-c2cccc(Nc3nccc(NC4CCCCC4)n3)c2)c1 | binding, competition with immobilised ligand | 10 µM | 69%
CN(C)c1nccc(-c2cnn3ncccc23)n1 | binding | 1 µM | 100%
COc1ncc2cc3ccccc3nc2c1C#N | cell-free assay, competition with immobilised ligand | 5 µM | 100%
FC(F)(F)Oc1cccc(-c2cnc3ccc(-c4ccncc4)nn23)c1 | cell-free assay, competition with immobilised ligand | 5 µM | 99%
O=C(NCCCN1CCOCC1)c1ccc(Nc2ncc(Cl)c(-c3ccc(Cl)s3)n2)cc1 | binding, competition with immobilised ligand | 1 µM | 100%
c1ccc(N2CCN(Cc3nc4ccccc4[nH]3)CC2)nc1 | binding, competition with immobilised ligand | 1 µM | 100%
CN(C)c1nccc(-c2cnc3ncccn23)n1 | binding | 1 µM | 91%
Cc1cnc(Nc2ccc(C(=O)N3CCC(N4CCCC4)CC3)cc2)nc1-c1cc2ccccc2s1 | binding, competition with immobilised ligand | 1 µM | 100%
CCC(=O)N[C@H]1CC[C@@H](C(=O)N(C)c2ccc(-c3nc4ccccc4o3)cc2)C1 | cell-free assay, competition with immobilised ligand | 1 µM | 100%
CNC(=O)[C@@H]1CC[C@@H](n2c(-c3ccc4cnccc4c3)nc3ccc(C(=O)NCc4cccc(C(N)=O)c4)cc32)C1 | binding, competition with immobilised ligand | 1 µM | 100%
COc1ccc2c(c1)O[C@H](c1ccc(OC)c(OC)c1)C[C@@H]2NC(=O)C1(c2ccc3c(c2)OC(F)(F)O3)CC1 | cell-free assay, competition with immobilised ligand | 1 µM | 100%
CN(C)c1ncc(F)c(-c2cnn3ncccc23)n1 | binding | 1 µM | 100%
